We go through 2 compounds from ChEMBL document CHEMBL1806449, “A class of Trp-Trp-AA-OBzl: Synthesis, in vitro anti-proliferation/in vivo anti-tumor evaluation, intercalation-mechanism investigation and 3D QSAR analysis” (Eur J Med Chem, 2011).

Data set [1] has as its system Mus musculus. Put plainly: Acute toxicity in ICR mouse assessed as jumping at 500 mg/kg, ip administered qd for 7 days. In kind it is organism-based. The arrangement: dose 500 mg/kg, route intraperitoneal. Conditions: in vivo, 168 h.
A further data set has as its system HepG2. The experiment in a line: Antiproliferative activity against human HepG2 cells after 48 hrs by MTT assay. In kind it is functional, cell-based. The settings on record: HepG2, 48 h. (Tetrazolium assays rely on reduction of a dye to a coloured formazan, in cell work by metabolically active cells.)
Data set [2] has as its system Mus musculus. Put plainly: Acute toxicity in ICR mouse assessed as twitch at 500 mg/kg, ip administered qd for 7 days. In kind it is organism-based. On the set-up: dose 500 mg/kg, route intraperitoneal. The settings on record: in vivo, 168 h.
Data set [3] concerns CCRF S-180. Put plainly: Antiproliferative activity against mouse S180 cells after 48 hrs by MTT assay. In kind it is functional, cell-based. The settings on record: CCRF S-180, 48 h.
Data set [4] can be described thus: Acute toxicity in ip dosed ICR mouse assessed as lethal dose. The class given is organism-based. The settings on record: in vivo. A digest of the protocol:
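Male ICR mice, 24 weeks old, got a single i.p. injection of 500 mg/kg in 0.2 ml NS (normal saline). They were watched for 7 days for neurotoxic behaviour (tremor, twitch, jumping, tetanus, supination) and for death.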

Data set [5] concerns CCRF S-180. The experiment in a line: Antitumor activity against mouse S180 cells xenografted in ICR mouse assessed as tumor growth inhibition at 0.089 umol/kg, ip qd administered 1 day after tumor inoculation for 7 days. In kind it is functional. Conditions: CCRF S-180, ip, read-out: GI. A digest of the protocol:
(§1)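 Male ICR mice 10–12 weeks; S180 from ascites serially transplanted weekly; 1×10^7 viable cells in 0.2 ml NS implanted s.c. at right oxter; 24 h later randomized (10 per group); daily i.p. 8.9, 0.89 or 0.089 µmol/kg/day in 0.2 ml NS, 7 days; NS and cytarabine controls; sacrificed 24 h after last dose; inhibition % = [1−(Tw/Cw)]×100.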

Data set [6] deals with CCRF S-180. Put plainly: Antitumor activity against mouse S180 cells xenografted in ICR mouse assessed as tumor growth inhibition at 8.9 umol/kg, ip administered 1 day after tumor inoculation qd for 7 days. In kind it is functional. Conditions: CCRF S-180, ip, read-out: GI. An outline of the steps:
as §1

For data set [7], the system named is CCRF S-180. The experiment in a line: Antitumor activity against mouse S180 cells xenografted in ICR mouse assessed as tumor growth inhibition at 0.89 umol/kg, ip administered 1 day after tumor inoculation qd for 7 days. In kind it is functional. Conditions: CCRF S-180, ip, read-out: GI. A digest of the protocol:
as §1

The test system of another data set is H22. The experiment in a line: Antiproliferative activity against mouse H22 cells after 48 hrs by MTT assay. In kind it is functional, cell-based. Conditions: H22, 48 h.
Data set [8] relates to Mus musculus. The experiment in a line: Toxicity in ICR mouse xenografted with mouse S180 cells assessed as increase in body weight at 8.9 umol/kg. In kind it is organism-based, CCRF S-180. Conditions: in vivo. An outline of the steps:
(§2)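 S180-bearing male ICR mice (10–12 weeks; 1×10^7 cells s.c. right oxter; 12 per group), daily i.p. 8.9 µmol/kg for seven days starting 24 h after implantation; NS, cytarabine and doxorubicin controls; liver, brain, kidney weights, spleen index and body-weight gain recorded.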

Data set [9] has as its system Mus musculus. Put plainly: Acute toxicity in ICR mouse assessed as tetanus at 500 mg/kg, ip administered qd for 7 days. In kind it is organism-based. The arrangement: dose 500 mg/kg, route intraperitoneal. The settings on record: in vivo, 168 h.
In a further data set the test system is K562. Put plainly: Antiproliferative activity against human K562 cells after 48 hrs by MTT assay. The class given is functional, cell-based. The settings on record: K562, 48 h.
Data set [10] relates to Mus musculus. The experiment in a line: Acute toxicity in ICR mouse assessed as supination at 500 mg/kg, ip administered qd for 7 days. In kind it is organism-based. On the set-up: dose 500 mg/kg, route intraperitoneal. Conditions: in vivo, 168 h.
Data set [11] deals with Nucleic Acid. Put plainly: Binding affinity to double stranded calf thymus DNA assessed as change in melting temperature per minute. Conditions: Bos taurus. The class given is nucleic-acid assay. An outline of the steps:
(§3)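 CT DNA in PBS pH 7.4, alone or with compound; temperature raised 1 °C/min with absorbance at 279 nm; Tm taken as temperature giving 50% absorbance increase.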

Data set [12] has as its system Mus musculus. Put plainly: Acute toxicity in ICR mouse assessed as tremors at 500 mg/kg, ip administered qd for 7 days. In kind it is organism-based. The arrangement: dose 500 mg/kg, route intraperitoneal. Conditions: in vivo, 168 h.
Data set [13] relates to Mus musculus. The experiment in a line: Acute toxicity in ICR mouse assessed as mortality at 500 mg/kg, ip administered qd for 7 days. In kind it is organism-based. The arrangement: dose 500 mg/kg, route intraperitoneal. Conditions: in vivo, 168 h.
Data set [14] has as its system Mus musculus. Put plainly: Toxicity in ICR mouse xenografted with mouse S180 cells assessed as increase in spleen index at 8.9 umol/kg. The class given is organism-based, CCRF S-180. Conditions: in vivo. An outline of the steps: as §2
The next data set concerns B16. Put plainly: Antiproliferative activity against mouse B16 cells after 48 hrs by MTT assay. The class given is functional, cell-based. The settings on record: B16, 48 h.
Data set [15] deals with Nucleic Acid. The experiment in a line: Binding affinity to calf thymus DNA assessed as increase in DNA viscosity at compound to DNA ratio of 0.36. The settings on record: Bos taurus. The class given is nucleic-acid assay. A digest of the protocol:
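Relative viscosity of CT DNA solutions measured at compound/CT DNA ratios 0–0.36.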

The subject of data set [16] is Mus musculus. The experiment in a line: Toxicity in ICR mouse xenografted with mouse S180 cells assessed as effect on brain weight at 8.9 umol/kg. In kind it is organism-based, CCRF S-180. The settings on record: in vivo. A digest of the protocol: as §2
For data set [17], the system named is Mus musculus. Put plainly: Toxicity in ICR mouse xenografted with mouse S180 cells assessed as effect on kidney weight at 8.9 umol/kg. Conditions: in vivo. In kind it is organism-based, CCRF S-180. A digest of the protocol:
as §2

Data set [18] relates to Nucleic Acid. The experiment in a line: Binding affinity to double strand calf thymus DNA assessed as melting temperature. The class given is nucleic-acid assay. The settings on record: Bos taurus. An outline of the steps: as §3
The subject of data set [19] is Mus musculus. Put plainly: Acute toxicity in ICR mouse assessed as apparent changes in any organ at 500 mg/kg, ip administered qd for 7 days. In kind it is organism-based. On the set-up: dose 500 mg/kg, route intraperitoneal. Conditions: in vivo, 168 h.
The subject of data set [20] is Mus musculus. Put plainly: Toxicity in ICR mouse xenografted with mouse S180 cells assessed as effect on liver weight at 8.9 umol/kg. The class given is organism-based, CCRF S-180. The settings on record: in vivo. A digest of the protocol:
as §2

The subject of data set [21] is Mus musculus. Put plainly: Toxicity in ICR mouse xenografted with mouse S180 cells assessed as effect on kidney weight at 2 umol/kg. The class given is organism-based, CCRF S-180. Conditions: in vivo.
The subject of data set [22] is Mus musculus. The experiment in a line: Toxicity in ICR mouse xenografted with mouse S180 cells assessed as effect on brain weight at 2 umol/kg. The settings on record: in vivo. In kind it is organism-based, CCRF S-180.
For data set [23], the system named is Mus musculus. Put plainly: Toxicity in ICR mouse xenografted with mouse S180 cells assessed as increase in body weight at 2 umol/kg. The class given is organism-based, CCRF S-180. Conditions: in vivo.
Data set [24] has as its system Mus musculus. The experiment in a line: Toxicity in ICR mouse xenografted with mouse S180 cells assessed as effect on liver weight at 2 umol/kg. The class given is organism-based, CCRF S-180. The settings on record: in vivo.
For data set [25], the system named is Mus musculus. The experiment in a line: Toxicity in ICR mouse xenografted with mouse S180 cells assessed as increase in spleen index at 2 umol/kg. The class given is organism-based, CCRF S-180. The settings on record: in vivo.

pIC50: −log10 of the molar value. Active and inactive are the calls of the source. The calls are words filed in the database; no cut-off is given here. Peptide text beside a SMILES is read from it. * marks the point of attachment. OBn = c1ccc(CO*)cc1

For orientation: pIC50 means the IC50 on a negative log10 scale, so that one unit is a factor of ten. Low values mean a large IC50, high ones a small IC50. As usually defined, the LD50 is the dose expected to kill half of the subjects tested. What is called ΔTm is the change in melting temperature against a reference sample. Take `CC(C)[C@H](NC(=O)[C@H](Cc1c[nH]c2ccccc12)NC(=O)[C@@H](N)Cc1c[nH]c2ccccc12)C(=O)OCc1ccccc1` (H-Trp-Trp-Val-OBn): the Activity result was “Non-toxic” in the data set on Mus musculus [1]; “Non-toxic” in the data set on Mus musculus [2]; 9.97 g with Mus musculus [8]; “Non-toxic” in the data set on Mus musculus [9]; “Non-toxic” in the data set on Mus musculus [10]; “Non-toxic” in the data set on Mus musculus [12]. Besides, the Activity entry was “Non-toxic” in the data set with Mus musculus [13]; 7.97 in the data set with Mus musculus [14]; 0.27 g in the data set on Mus musculus [16]; 0.15 g in the data set with Mus musculus [17]; “Non-toxic” with Mus musculus [19]; 1.89 g in the data set with Mus musculus [20]. Also, the pIC50 with HepG2 was 5.02; in the data set with CCRF S-180 [3], 5.09; with H22 it was 5.00; in the data set on K562 it was 5.08; in the data set with B16, 4.95. The LD50 in [4] was > 500 mg/kg. In addition, the inhibition in vivo at 0.089 µmol/kg in the data set on CCRF S-180 [5] amounted to 41.7%. Moreover, in the data set with CCRF S-180 [6], the inhibition in vivo at 8.9 µmol/kg came out at 79.5%. Moreover, the inhibition in vivo at 0.89 µmol/kg with CCRF S-180 [7] is 70.2%. For the same compound, the ΔTm in the data set with Nucleic Acid [11] came out at 1 °C. For the same compound, the outcome in the data set on Nucleic Acid [15] was Active. For the same compound, the Tm with Nucleic Acid [18] came out at 22 °C.
Take `Nc1ccn([C@@H]2O[C@H](CO)[C@@H](O)[C@@H]2O)c(=O)n1` [CYTARABINE]: the Activity in the data set with Mus musculus [21] was 0.16 g; in the data set with Mus musculus [22], 0.29 g; in the data set with Mus musculus [23], 7.12 g; in the data set with Mus musculus [24], 1.62 g; in the data set with Mus musculus [25], 7.5. The pIC50 was 4.58 with HepG2; 4.59 in the data set on CCRF S-180 [3]; 4.59 in the data set with H22; 4.61 in the data set on K562; 4.51 in the data set with B16. The inhibition in vivo at 0.089 µmol/kg in the data set with CCRF S-180 [5] came out at 7.86%. In addition, the inhibition in vivo at 8.9 µmol/kg with CCRF S-180 [6] was found to be 31.9%. Moreover, the inhibition in vivo at 0.89 µmol/kg in the data set on CCRF S-180 [7] turned out to be 20.6%.
